Measurements as given in ChEMBL document CHEMBL1153988 (J Med Chem, 2009).
Active and inactive are the calls of the source. No cut-off for these calls is given here.

What was measured:
[1] = system: Mus musculus; test: Teratogenic effect in SWV mouse assessed as number of dead fetuses at 671 mg/kg, ip administered on morning of day 8 of gestation; format: toxicity, organism-based; design: dose 671 mg/kg, route intraperitoneal; settings: in vivo
In short: (§1)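 Inbred SWV mouse strain highly susceptible to VPA-induced neural tube defects. Each dam received a single ip injection on gestation day 8.5, dosed within 1.8-4.2 mmol/kg, against a control of 25% aqueous Cremophor EL. Groups were compared with the control, and with the matched VPA sodium-salt dose, by Fisher's exact test (p < 0.05).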

[2] = system: Rattus norvegicus; test: Anticonvulsant activity in albino Sprague-Dawley rat assessed as protection against maximal electroshock-induced seizures at 50 mg/kg, po after 1 hr; format: functional
In short: (§2)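 Adult male Sprague-Dawley albino rats (100-150 g) dosed orally with compound suspended in 0.5% methylcellulose (0.04 mL per 10 g). Maximal electroshock challenge at the stated time. Protection is scored in 25% steps as the fraction of animals protected, with neurotoxicity recorded in parallel.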

[3] = system: Mus musculus; test: Neurotoxicity in CF1 albino mouse at 300 mg/kg, ip after 0.5 hrs; format: toxicity, organism-based; design: dose 300 mg/kg, route intraperitoneal; settings: in vivo
In short: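 Male CF no. 1 albino mice (18-25 g) received a single ip dose as a suspension in 0.5% methylcellulose. The read-out was the number of animals showing neurotoxicity (minimal motor impairment) over the number tested.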

[4] = system: Mus musculus; test: Anticonvulsant activity in CF1 albino mouse assessed as protection against 44 mA-current-induced seizure at 25 mg/kg, ip by 6Hz psychomotor seizure test; format: functional, organism-based; design: dose 25 mg/kg
In short: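 6 Hz psychomotor seizure test in male CF no. 1 mice, with compound given ip as a 0.5% methylcellulose suspension. Groups of 8 animals per dose. The 32 mA test used 25, 70 and 130 mg/kg; the 44 mA test used 25, 50, 75 and 100 mg/kg. ED50 and 95% confidence interval were obtained by probit analysis.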

[5] = system: Mus musculus; test: Anticonvulsant activity in CF1 albino mouse assessed as protection against maximal electroshock-induced seizures at 300 mg/kg, ip after 0.5 hrs; format: functional, organism-based; design: dose 300 mg/kg
In short: (§3)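 Adult male CF no. 1 albino mice (18-25 g). Test compound suspended in 0.5% methylcellulose and given intraperitoneally at 0.01 mL/g body weight. Maximal electroshock challenge at the stated time. Read-out is the number of animals protected over the number tested; neurotoxicity is scored in parallel.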

[6] = system: Mus musculus; test: Anticonvulsant activity in CF1 albino mouse assessed as protection against scMet-induced seizures at 100 mg/kg, ip after 0.5 hrs; format: functional, organism-based; design: dose 100 mg/kg
In short: (§4)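 Adult male CF no. 1 albino mice (18-25 g) dosed intraperitoneally with compound suspended in 0.5% methylcellulose (0.01 mL/g). Convulsant challenge given subcutaneously as a 0.85% pentylenetetrazol solution in 0.9% saline. Read-out is animals protected over animals tested, with neurotoxicity scored in parallel.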

[7] = species on record: Mus musculus; test: Protective index, ratio of TD50 for CF1 albino mouse to ED50 for 44 mA-current-induced CF1 albino mouse seizure model; format: functional
In short: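 Protective index is the mouse TD50 (minimal motor impairment) divided by the 6 Hz test ED50 at 32 or 44 mA. Male CF no. 1 mice were dosed ip in 0.5% methylcellulose, and values came from probit analysis.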

[8] = system: Mus musculus; test: Teratogenic effect in SWV mouse assessed as resorptions at 336 mg/kg, ip administered on morning of day 8 of gestation; format: toxicity, organism-based; design: dose 336 mg/kg, route intraperitoneal; settings: in vivo; in short: as §1
[9] = species on record: Rattus norvegicus; test: Protective index, ratio of TD50 for albino Sprague-Dawley rat to ED50 for scMet-induced albino Sprague-Dawley rat seizure model; format: functional
In short: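 Protective index is the rat TD50 (minimal motor impairment) divided by the ED50 in the MES or sc pentylenetetrazol test. Male Sprague-Dawley rats were dosed orally in 0.5% methylcellulose, and both values came from probit analysis.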

[10] = system: Mus musculus; test: Teratogenic effect in VPA-induced SWV mouse assessed as number of fetuses with neural tube deffects at 336 mg/kg, ip administered on morning of day 8 of gestation; format: toxicity, organism-based; design: dose 336 mg/kg, route intraperitoneal; settings: in vivo; in short: as §1
[11] = system: Mus musculus; test: Teratogenic effect in SWV mouse assessed as live fetuses at 502 mg/kg, ip administered on morning of day 8 of gestation; format: toxicity, organism-based; design: dose 502 mg/kg, route intraperitoneal; settings: in vivo
[12] = system: Rattus norvegicus; test: Anticonvulsant activity in albino Sprague-Dawley rat assessed as protection against maximal electroshock-induced seizures at 50 mg/kg, po after 15 mins; format: functional; in short: as §2
[13] = system: Mus musculus; test: Teratogenic effect in SWV mouse assessed as number of dead fetuses at 502 mg/kg, ip administered on morning of day 8 of gestation; format: toxicity, organism-based; design: dose 502 mg/kg, route intraperitoneal; settings: in vivo; in short: as §1
[14] = system: Mus musculus; test: Anticonvulsant activity in CF1 albino mouse assessed as protection against maximal electroshock-induced seizures at 100 mg/kg, ip after 4 hrs; format: functional, organism-based; design: dose 100 mg/kg; in short: as §3
[15] = system: Rattus norvegicus; test: Anticonvulsant activity in po dosed albino Sprague-Dawley rat assessed as protection against maximal electroshock-induced seizures; format: functional
[16] = system: Mus musculus; test: Anticonvulsant activity in CF1 albino mouse assessed as protection against scMet-induced seizures at 100 mg/kg, ip; format: functional, organism-based; design: dose 100 mg/kg; in short: as §4
[17] = system: Mus musculus; test: Teratogenic effect in SWV mouse assessed as number of litters at 671 mg/kg, ip administered on morning of day 8 of gestation; format: toxicity, organism-based; design: dose 671 mg/kg, route intraperitoneal; settings: in vivo; in short: as §1
[18] = system: Mus musculus; test: Teratogenic effect in SWV mouse assessed as live fetuses at 336 mg/kg, ip administered on morning of day 8 of gestation; format: toxicity, organism-based; design: dose 336 mg/kg, route intraperitoneal; settings: in vivo
[19] = system: Mus musculus; test: Anticonvulsant activity in CF1 albino mouse assessed as protection against maximal electroshock-induced seizures at 150 mg/kg, ip after 0.5 hrs; format: functional, organism-based; design: dose 150 mg/kg; in short: as §3
[20] = system: Rattus norvegicus; test: Neurotoxicity in albino Sprague-Dawley rat at 50 mg/kg, po; format: toxicity, organism-based; design: dose 50 mg/kg, route oral; settings: in vivo
In short: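 Neurotoxicity was scored in male Sprague-Dawley albino rats (100-150 g) dosed orally with a suspension in 0.5% methylcellulose. The read-out was the fraction of animals showing neurotoxicity (minimal motor impairment).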

[21] = system: Mus musculus; test: Anticonvulsant activity in CF1 albino mouse assessed as protection against maximal electroshock-induced seizures at 300 mg/kg, ip after 4 hrs; format: functional, organism-based; design: dose 300 mg/kg; in short: as §3
[22] = system: Mus musculus; test: Anticonvulsant activity in ip dosed CF1 albino mouse assessed as protection against scMet-induced seizures; format: functional
In short: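 Adult male CF no. 1 albino mice (18-25 g) dosed ip with compound suspended in 0.5% methylcellulose (0.01 mL/g body weight). Seizures were induced by subcutaneous pentylenetetrazol, given as a 0.85% solution in 0.9% saline. ED50 was found by varying the dose to give 3-4 points between 0% and 100% protection, then probit analysis with 95% confidence intervals.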

[23] = system: Mus musculus; test: Teratogenic effect in VPA-induced SWV mouse assessed as number of fetuses with neural tube deffects at 502 mg/kg, ip administered on morning of day 8 of gestation; format: toxicity, organism-based; design: dose 502 mg/kg, route intraperitoneal; settings: in vivo; in short: as §1
[24] = system: Mus musculus; test: Anticonvulsant activity in ip dosed CF1 albino mouse assessed as protection against 32 mA current-induced seizure by 6Hz psychomotor seizure test; format: functional
In short: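 In the 6 Hz psychomotor seizure test, male CF no. 1 albino mice (18-25 g) received the compound ip in 0.5% methylcellulose. Stimulation was at 32 or 44 mA. Doses were varied to give 3-4 points between 0% and 100% protection, and ED50 with 95% confidence interval came from probit analysis.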

[25] = system: Rattus norvegicus; test: Anticonvulsant activity in albino Sprague-Dawley rat assessed as protection against maximal electroshock-induced seizures at 50 mg/kg, po after 4 hrs; format: functional, organism-based; design: dose 50 mg/kg; in short: as §2

`CC1(C)C(C)(C)C1(F)C(N)=O` was tested, and the Activity [1] was 0, the Activity [2] was “inactive” and the Activity [3] was “Toxic”. For the same compound, the Activity [4] was “inactive”, the Activity [5] was “Toxic” and the Activity [6] was “Toxic”. The PI [7] was 2, the Activity [8] was 9.8% and the PI [9] was 20. For the same compound, the Activity [10] was 0, the Activity [11] was 73.2% and the Activity [12] was “inactive”. The Activity [13] was 0, the Activity [14] was “Non-toxic” and the ED50 [15] was > 100 mg/kg. For the same compound, the Activity [16] was “Active”, the Activity [17] was 4 and the Activity [18] was 90.2%. The Activity [19] was “inactive”, the Activity [20] was “Not Active” and the Activity [21] was “Non-toxic”. It also gave an ED50 [22] of 38 mg/kg, an Activity [23] of 0 and an ED50 [24] of 57 mg/kg. For the same compound, the Activity [25] was “inactive”.
